Reference: ChEMBL document CHEMBL1135991 (J Med Chem, 2002)

What was measured:
Melanocortin receptor 3 [1] = molecular target: T1, Melanocortin receptor 3 (Homo sapiens, UniProt P41968); experiment: Binding affinity for human Melanocortin-3 receptor (hMC3R) expressed in HEK293 cells; assay type: cell-based
Melanocortin receptor 4 [2] = molecular target: T2, Melanocortin receptor 4 (Homo sapiens, UniProt P32245); experiment: Inhibition of binding to human Melanocortin-4 receptor (hMC4R)
Melanocortin receptor 4 [3] = molecular target: T2, Melanocortin receptor 4; experiment: Binding affinity for human Melanocortin-4 receptor (hMC4R)
Melanocortin receptor 5 [4] = molecular target: T3, Melanocortin receptor 5 (Homo sapiens, UniProt P33032); experiment: Effective concentration against human melanocortin 5 receptor (hMC5R) in HEK293 cells; assay type: cell-based
How it was run: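 Transfected HEK293 cells were seeded 50 000/well 48 h ahead. They were preincubated 1 min at 37 °C in EBSS with IBMX, then given varying melanotropin concentrations for 3 min at 37 °C. The reaction was stopped with ice-cold Tris/EDTA and lysates boiled 15 min. Supernatant cAMP was measured by competitive binding kit. EC50 came from a nonlinear least-squares fit; duplicate experiments, each in triplicate.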

Melanocortin receptor 3 [5] = molecular target: T1, Melanocortin receptor 3; experiment: Inhibition of human Melanocortin-3 receptor (hMC3R) expressed in HEK293 cells; assay type: cell-based
Melanocortin receptor 5 [6] = molecular target: T3, Melanocortin receptor 5; experiment: Binding affinity for human melanocortin 5 receptor (hMC5R) expressed in HEK293 cells; assay type: cell-based
Melanocortin receptor 5 [7] = molecular target: T3, Melanocortin receptor 5; experiment: Stimulation of intracellular cAMP levels in HEK293 cells expressing human melanocortin 5 receptor
Melanocortin receptor 4 [8] = molecular target: T2, Melanocortin receptor 4; experiment: Stimulation of intracellular cAMP levels in CHO cells expressing human Melanocortin-4 receptor; assay type: functional, cell-based
Melanocortin receptor 3 [9] = molecular target: T1, Melanocortin receptor 3; experiment: Stimulation of intracellular cAMP levels in HEK293 cells expressing human Melanocortin-3 receptor
[10] = molecular target: Melanocortin receptor (M1 and M4) (Homo sapiens) (UniProt P32245+Q01726); experiment: Selectivity as ratio of binding affinity for human melanocortin 1 and melanocortin 4 receptors; assay type: protein assay
Homo sapiens = species: Homo sapiens; experiment: Selectivity as ratio of binding affinity for human melanocortin 1 and melanocortin 3 receptors

T2 sequence (P32245 whole entry): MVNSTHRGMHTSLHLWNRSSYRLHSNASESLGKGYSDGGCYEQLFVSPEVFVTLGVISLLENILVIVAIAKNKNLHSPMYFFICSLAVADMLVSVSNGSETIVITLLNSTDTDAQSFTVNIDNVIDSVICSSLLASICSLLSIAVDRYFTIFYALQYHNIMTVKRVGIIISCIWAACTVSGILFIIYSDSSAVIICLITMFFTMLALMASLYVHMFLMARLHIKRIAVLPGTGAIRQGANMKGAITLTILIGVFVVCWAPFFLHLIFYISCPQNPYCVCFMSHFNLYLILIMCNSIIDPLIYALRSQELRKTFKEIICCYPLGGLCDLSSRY
T1 sequence (P41968 whole entry): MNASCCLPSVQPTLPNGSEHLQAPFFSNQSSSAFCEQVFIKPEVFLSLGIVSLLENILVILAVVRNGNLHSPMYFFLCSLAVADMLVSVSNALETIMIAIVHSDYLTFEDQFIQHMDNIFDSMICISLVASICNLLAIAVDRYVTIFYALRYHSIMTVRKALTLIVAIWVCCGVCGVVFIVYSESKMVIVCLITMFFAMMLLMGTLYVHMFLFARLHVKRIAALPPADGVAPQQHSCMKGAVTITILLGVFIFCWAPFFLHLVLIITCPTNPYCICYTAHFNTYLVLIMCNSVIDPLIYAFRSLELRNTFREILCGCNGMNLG
T3 sequence (P33032 whole entry): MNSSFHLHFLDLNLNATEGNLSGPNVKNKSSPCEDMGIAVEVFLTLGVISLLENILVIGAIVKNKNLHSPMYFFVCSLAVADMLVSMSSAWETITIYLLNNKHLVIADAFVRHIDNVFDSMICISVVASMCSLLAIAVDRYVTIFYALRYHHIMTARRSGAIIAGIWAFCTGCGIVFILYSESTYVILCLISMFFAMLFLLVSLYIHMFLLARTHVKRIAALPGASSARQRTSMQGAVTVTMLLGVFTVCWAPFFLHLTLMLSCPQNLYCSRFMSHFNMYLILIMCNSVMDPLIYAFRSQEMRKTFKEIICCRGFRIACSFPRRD

Compound | Ki (Melanocortin receptor 3 [1]) [nM] | EC50 (Melanocortin receptor 4 [2]) [nM] | Ki (Melanocortin receptor 4 [3]) [nM] | EC50 (Melanocortin receptor 5 [4]) [nM] | EC50 (Melanocortin receptor 3 [5]) [nM] | ACT (Melanocortin receptor 5 [7]) [%] | ACT (Melanocortin receptor 4 [8]) [%] | ACT (Melanocortin receptor 3 [9]) [%] | further results
C[C@H]1NC(=O)[C@H](Cc2c[nH]cn2)NC(=O)CCC(=O)NCCCC[C@@H](C(N)=O)NC(=O)[C@H](Cc2c[nH]c3ccccc23)NC(=O)[C@H](CCCN=C(N)N)NC1=O | – | > 10000 | – | – | – | – | – | – | EC50 (Melanocortin receptor 5 [4]; hek293): > 10000 nM; EC50 (Melanocortin receptor 3 [5]; hek293): > 10000 nM
N=C(N)NCCC[C@@H]1NC(=O)[C@@H](Cc2ccccc2)NC(=O)[C@H](Cc2c[nH]cn2)NC(=O)CCCC(=O)NCCCC[C@@H](C(N)=O)NC(=O)[C@H](Cc2c[nH]c3ccccc23)NC1=O | 110 | 50 | 670 | > 10000 | 75 | – | – | – | Ki (Melanocortin receptor 5 [6]): 3100 nM
C[C@@H]1NC(=O)CCC(=O)NCCCC[C@@H](C(N)=O)NC(=O)[C@H](Cc2c[nH]c3ccccc23)NC(=O)[C@H](CCCN=C(N)N)NC(=O)[C@@H](Cc2ccccc2)NC1=O | 1400 | 22 | 1700 | > 10000 | 42 | – | – | – | –
C[C@@H]1NC(=O)[C@@H](Cc2ccccc2)NC(=O)[C@H](Cc2c[nH]cn2)NC(=O)CCC(=O)NCCCC[C@H](C(N)=O)NC(=O)[C@@H](Cc2c[nH]c3ccccc23)NC1=O | – | – | – | – | – | 0 | 0 | 53 | –
N=C(N)NCCC[C@@H]1NC(=O)[C@@H](Cc2ccccc2)NC(=O)[C@H](Cc2c[nH]cn2)NC(=O)CCCC(=O)NCCCC[C@H](C(N)=O)NC(=O)[C@@H](Cc2c[nH]c3ccccc23)NC1=O | – | – | – | – | – | 0 | 100 | 100 | –
C[C@H]1NC(=O)[C@H](Cc2c[nH]cn2)NC(=O)CCC(=O)NCCCC[C@H](C(N)=O)NC(=O)[C@@H](Cc2c[nH]c3ccccc23)NC(=O)[C@H](CCCN=C(N)N)NC1=O | – | – | – | – | – | 0 | 0 | 0 | –
NCCCC[C@H](NC(=O)[C@H](Cc1c[nH]c2ccccc12)NC(=O)[C@H](CCCN=C(N)N)NC(=O)[C@@H](Cc1ccccc1)NC(=O)[C@H](Cc1c[nH]cn1)NC(=O)CCC(=O)O)C(N)=O | – | – | – | – | – | 100 | 26.5 | 100 | –
N=C(N)NCCC[C@@H]1NC(=O)[C@@H](Cc2ccccc2)NC(=O)[C@@H]2CCCN2C(=O)CCC(=O)NCCCC[C@@H](C(N)=O)NC(=O)[C@H](Cc2c[nH]c3ccccc23)NC1=O | – | 2300 | 190 | – | – | – | – | – | Ki (Melanocortin receptor 3 [1]; hek293): 390 nM; EC50 (Melanocortin receptor 5 [4]; hek293): 1300 nM; EC50 (Melanocortin receptor 3 [5]; hek293): 790 nM; Ki (Melanocortin receptor 5 [6]; hek293): 990 nM
N=C(N)NCCC[C@@H]1NC(=O)[C@@H](Cc2ccccc2)NC(=O)[C@H](Cc2cnc[nH]2)NC(=O)c2ccccc2C(=O)NCCCC[C@@H](C(N)=O)NC(=O)[C@H](Cc2c[nH]c3ccccc23)NC1=O | 280 | 70 | 58 | > 5000 | 13 | – | – | – | –
N=C(N)NCCC[C@H](NC(=O)[C@@H](Cc1ccccc1)NC(=O)[C@H](Cc1cnc[nH]1)NC(=O)CCC(=O)O)C(=O)N[C@@H](Cc1c[nH]c2ccccc12)C(=O)N[C@@H](CCCCN)C(N)=O | 140 | 3000 | 630 | 1100 | 68 | – | – | – | Ki (Melanocortin receptor 5 [6]): 880 nM
N=C(N)NCCC[C@@H]1NC(=O)[C@@H](Cc2ccc3ccccc3c2)NC(=O)[C@H](Cc2cnc[nH]2)NC(=O)c2ccccc2C(=O)NCCCC[C@@H](C(N)=O)NC(=O)[C@H](Cc2c[nH]c3ccccc23)NC1=O | 7.8 | > 10000 | 57 | 640 | 18 | – | – | – | Ki (Melanocortin receptor 5 [6]): 5700 nM

More lines, main results first:

Ki (Melanocortin receptor 3 [1]) [nM] | EC50 (Melanocortin receptor 4 [2]) [nM] | Ki (Melanocortin receptor 4 [3]) [nM] | EC50 (Melanocortin receptor 5 [4]) [nM] | EC50 (Melanocortin receptor 3 [5]) [nM] | ACT (Melanocortin receptor 5 [7]) [%] | ACT (Melanocortin receptor 4 [8]) [%] | ACT (Melanocortin receptor 3 [9]) [%] | Compound | further results
5.9 | 1200 | 220 | 1.01 | > 10000 | – | – | – | N=C(N)NCCC[C@@H]1NC(=O)[C@@H](Cc2ccc3ccccc3c2)NC(=O)[C@H](Cc2cnc[nH]2)NC(=O)CCCC(=O)NCCCC[C@@H](C(N)=O)NC(=O)[C@H](Cc2c[nH]c3ccccc23)NC1=O | Ki (Melanocortin receptor 5 [6]): 26 nM
– | – | – | – | – | 56 | 0 | 36 | N=C(N)NCCC[C@@H]1NC(=O)[C@@H](Cc2ccc3ccccc3c2)NC(=O)[C@H](Cc2c[nH]cn2)NC(=O)c2ccccc2C(=O)NCCCC[C@H](C(N)=O)NC(=O)[C@@H](Cc2c[nH]c3ccccc23)NC1=O | –
– | – | – | – | – | 100 | 60.5 | 21 | N=C(N)NCCC[C@H]1NC(=O)[C@H](Cc2ccccc2)NC(=O)[C@H]2CCCN2C(=O)CCC(=O)NCCCC[C@@H](C(N)=O)NC(=O)[C@H](Cc2c[nH]c3ccccc23)NC1=O | –
370 | > 1000 | – | > 10000 | 1000 | – | – | – | C[C@@H]1NC(=O)[C@@H](Cc2ccccc2)NC(=O)[C@H](Cc2cnc[nH]2)NC(=O)CCC(=O)NCCCC[C@@H](C(N)=O)NC(=O)[C@H](Cc2c[nH]c3ccccc23)NC1=O | –
12.1 | 260 | 87 | 150 | 70 | – | – | – | N=C(N)NCCC[C@@H]1NC(=O)[C@@H](Cc2ccc3ccccc3c2)NC(=O)[C@H](Cc2c[nH]cn2)NC(=O)CCC(=O)NCCCC[C@@H](C(N)=O)NC(=O)[C@H](Cc2c[nH]c3ccccc23)NC1=O | Ki (Melanocortin receptor 5 [6]): 140 nM
– | – | – | – | – | 100 | 35 | 88 | N=C(N)NCCC[C@@H]1NC(=O)[C@@H](Cc2ccc3ccccc3c2)NC(=O)[C@H](Cc2c[nH]cn2)NC(=O)CCC(=O)NCCCC[C@H](C(N)=O)NC(=O)[C@@H](Cc2c[nH]c3ccccc23)NC1=O | –
– | – | – | – | – | 81 | 22.8 | 0 | N=C(N)NCCC[C@@H]1NC(=O)[C@@H](Cc2ccc3ccccc3c2)NC(=O)[C@H](Cc2c[nH]cn2)NC(=O)CCCC(=O)NCCCC[C@H](C(N)=O)NC(=O)[C@@H](Cc2c[nH]c3ccccc23)NC1=O | –
– | – | – | – | – | 0 | 35 | 19 | C[C@@H]1NC(=O)CCC(=O)NCCCC[C@H](C(N)=O)NC(=O)[C@@H](Cc2c[nH]c3ccccc23)NC(=O)[C@H](CCCN=C(N)N)NC(=O)[C@@H](Cc2ccccc2)NC1=O | –
– | – | – | – | – | 0 | 98 | 76 | N=C(N)NCCC[C@@H]1NC(=O)[C@@H](Cc2ccccc2)NC(=O)[C@H](Cc2c[nH]cn2)NC(=O)c2ccccc2C(=O)NCCCC[C@H](C(N)=O)NC(=O)[C@@H](Cc2c[nH]c3ccccc23)NC1=O | –
– | – | – | – | – | 67 | 100 | 95 | N=C(N)NCCC[C@@H]1NC(=O)[C@@H](Cc2ccccc2)NC(=O)[C@H](Cc2c[nH]cn2)NC(=O)CCC(=O)NCCCC[C@H](C(N)=O)NC(=O)[C@@H](Cc2c[nH]c3ccccc23)NC1=O | Selectivity ratio [10]: 700; Selectivity ratio (Homo sapiens): 52.5
77 | 1.6 | 5.7 | 560 | 70 | – | – | – | N=C(N)NCCC[C@@H]1NC(=O)[C@@H](Cc2ccccc2)NC(=O)[C@H](Cc2c[nH]cn2)NC(=O)CCC(=O)NCCCC[C@@H](C(N)=O)NC(=O)[C@H](Cc2c[nH]c3ccccc23)NC1=O | Ki (Melanocortin receptor 5 [6]): 660 nM
